Ten compounds from ChEMBL document CHEMBL1151774, “Synthesis and biological evaluation of new N-linked 5-triazolylmethyl oxazolidinones” (Eur J Med Chem, 2008) can be followed below.

Converted amounts (≈) assume the structure as drawn.

The subject of data set [1] is Staphylococcus aureus. Briefly: Antimicrobial activity against Staphylococcus aureus ATCC 29213 after 16 to 18 hrs by agar dilution method. It is filed as functional.
The subject of data set [2] is Staphylococcus aureus. The data set can be described thus: Antimicrobial activity against methicillin-susceptible Staphylococcus aureus after 16 to 18 hrs by agar dilution method. It is filed as functional. A general note: Agar dilution tests growth on a series of plates holding different concentrations.
The next data set has as its system Streptococcus pneumoniae. The data set can be described thus: Antimicrobial activity against sStreptococcus pneumoniae after 16 to 18 hrs by agar dilution method. The data set is classed as functional.
Another data set relates to Enterococcus faecalis. The data set can be described thus: Antimicrobial activity against Enterococcus faecalis after 16 to 18 hrs by agar dilution method. The data set is classed as functional.
In data set [3] the test system is Staphylococcus aureus. Briefly: Antimicrobial activity against methicillin-resistant Staphylococcus aureus after 16 to 18 hrs by agar dilution method. The data set is classed as functional.
A short description of data set [4]: Elimination half life in Sprague-Dawley rat at 10 mg/kg, po. The data set is classed as ADME, organism-based. More on the design: dose 10 mg/kg, route oral. The conditions noted are these: in vivo, read-out: beta t1/2 (converted). The method, boiled down:
(§1)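 Single dose given orally (10 or 50 mg/kg) or intravenously (10 mg/kg). Serial 300 µL blood samples were taken from the retrobulbar vein. Plasma was quantified by LC-MS. Parameters came from mean plasma concentration by non-compartmental analysis. F is absolute oral bioavailability, assuming linear pharmacokinetics.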

Data set [5] is described as follows: Tmax in Sprague-Dawley rat at 10 mg/kg, po. The settings on record: in vivo. It is filed as ADME, organism-based. More on the design: dose 10 mg/kg, route oral. The method, boiled down:
as §1

The nature of data set [6]: Oral bioavailability in Sprague-Dawley rat at 10 mg/kg. The data set is classed as ADME, organism-based. The conditions noted are these: in vivo. The method, boiled down: as §1
Data set [7] in a line: Elimination half life in Sprague-Dawley rat at 10 mg/kg, iv. The data set is classed as ADME, organism-based. Details: dose 10 mg/kg, route intravenous. The settings on record: in vivo, read-out: beta t1/2 (converted). The method, boiled down: as §1
Data set [8] is described as follows: Elimination half life in Sprague-Dawley rat at 50 mg/kg, po. The settings on record: in vivo, read-out: beta t1/2 (converted). Details: dose 50 mg/kg, route oral. The data set is classed as ADME, organism-based. The essentials: as §1
Data set [9] concerns Staphylococcus aureus. The data set can be described thus: Antimicrobial activity against methicillin-resistant Staphylococcus aureus 05-2 infected in iv dosed KunMing SPF mouse. The data set is classed as functional. The essentials: (§2)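 Mice given a lethal systemic infection by intraperitoneal injection of the MLD inoculum of MRSA 05-2. Compound dosed orally or by i.v. injection in 0.9% NaCl immediately and 4 h post-infection. ED50 (dose curing 50% of infected mice) calculated by the Bliss method on day 7 post-infection, with 95% confidence ranges.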

A short description of data set [10]: Clearance in Sprague-Dawley rat at 10 mg/kg, iv. The data set is classed as ADME, organism-based. Details: dose 10 mg/kg, route intravenous. The settings on record: in vivo. The essentials:
as §1

Data set [11] in a line: Clearance in Sprague-Dawley rat at 50 mg/kg, po. The data set is classed as ADME, organism-based. Details: dose 50 mg/kg, route oral. The conditions noted are these: in vivo. The method, boiled down: as §1
A short description of data set [12]: AUC (0 to infinity) in Sprague-Dawley rat at 10 mg/kg, iv. More on the design: time infinity, dose 10 mg/kg, route intravenous. It is filed as ADME, organism-based. The settings on record: plasma. The method, boiled down:
as §1

A short description of data set [13]: AUC (0 to infinity) in Sprague-Dawley rat at 50 mg/kg, po. It is filed as ADME, organism-based, Plasma. More on the design: time infinity, dose 50 mg/kg, route oral. The settings on record: Sprague-Dawley, plasma. The essentials:
as §1

Data set [14] can be described thus: Tmax in Sprague-Dawley rat at 50 mg/kg, po. It is filed as ADME, organism-based. Details: dose 50 mg/kg, route oral. The settings on record: in vivo. The essentials:
as §1

Data set [15] deals with Staphylococcus aureus. The data set can be described thus: Antimicrobial activity against methicillin-resistant Staphylococcus aureus 05-2 infected in po dosed KunMing SPF mouse. It is filed as functional. The essentials:
as §2

Data set [16] is described as follows: AUC (0 to infinity) in Sprague-Dawley rat at 10 mg/kg, po. The data set is classed as ADME, organism-based, Plasma. Details: time infinity, dose 10 mg/kg, route oral. The conditions noted are these: Sprague-Dawley, plasma. The essentials: as §1
The nature of data set [17]: Cmax in Sprague-Dawley rat at 50 mg/kg, po. The settings on record: in vivo. Details: dose 50 mg/kg, route oral. It is filed as ADME, organism-based. The method, boiled down: as §1
A short description of data set [18]: Cmax in Sprague-Dawley rat at 10 mg/kg, po. The data set is classed as ADME, organism-based. More on the design: dose 10 mg/kg, route oral. The settings on record: in vivo. The essentials:
as §1

The nature of data set [19]: Clearance in Sprague-Dawley rat at 10 mg/kg, po. The data set is classed as ADME, organism-based. Details: dose 10 mg/kg, route oral. The conditions noted are these: in vivo. The essentials: as §1

Usually MIC stands for the smallest concentration in the dilution series that meets the test's criterion for growth inhibition. On to `O=C1O[C@@H](Cn2ccnn2)CN1c1ccc(N2CCN(Cc3ccncc3)CC2)c(F)c1`, for which the MIC in the data set on Staphylococcus aureus [1] was determined as 0.5 µg/mL (≈ 1.14 µM); against Staphylococcus aureus [2], 0.5 µg/mL (≈ 1.14 µM); in the data set on Streptococcus pneumoniae, 1 µg/mL (≈ 2.29 µM); with Enterococcus faecalis, 2 µg/mL (≈ 4.57 µM); in the data set on Staphylococcus aureus [3] it was 1 µg/mL (≈ 2.29 µM).
Take `O=C1O[C@@H](Cn2ccnn2)CN1c1ccc(N2CCN(Cc3ccccn3)CC2)c(F)c1`: the MIC is 0.125 µg/mL (≈ 0.286 µM) in the data set on Staphylococcus aureus [1]; 0.125 µg/mL (≈ 0.286 µM) in the data set on Staphylococcus aureus [2]; 0.5 µg/mL (≈ 1.14 µM) against Streptococcus pneumoniae; 0.5 µg/mL (≈ 1.14 µM) in the data set with Enterococcus faecalis; 0.5 µg/mL (≈ 1.14 µM) in the data set on Staphylococcus aureus [3].
For `Nc1cccc(CN2CCN(c3ccc(N4C[C@H](Cn5ccnn5)OC4=O)cc3F)CC2)c1`, the MIC against Staphylococcus aureus [1] is 0.25 µg/mL (≈ 0.554 µM); against Staphylococcus aureus [2] it was 0.25 µg/mL (≈ 0.554 µM); against Streptococcus pneumoniae, 0.5 µg/mL (≈ 1.11 µM); against Enterococcus faecalis it was 0.5 µg/mL (≈ 1.11 µM); against Staphylococcus aureus [3], 0.5 µg/mL (≈ 1.11 µM).
For `O=C1O[C@@H](Cn2ccnn2)CN1c1ccc(N2CCN(Cc3ccc([N+](=O)[O-])cc3)CC2)c(F)c1`, the MIC with Staphylococcus aureus [1] was 0.5 µg/mL (≈ 1.04 µM); against Staphylococcus aureus [2] it was 0.5 µg/mL (≈ 1.04 µM); with Streptococcus pneumoniae, 4 µg/mL (≈ 8.31 µM); against Enterococcus faecalis, 8 µg/mL (≈ 16.6 µM); with Staphylococcus aureus [3], more than 8 µg/mL.
As to `O=C1O[C@@H](Cn2ccnn2)CN1c1ccc(N2CCN(Cc3ccccc3[N+](=O)[O-])CC2)c(F)c1`, the MIC was 0.125 µg/mL (≈ 0.26 µM) in the data set with Staphylococcus aureus [1]; 0.125 µg/mL (≈ 0.26 µM) against Staphylococcus aureus [2]; 1 µg/mL (≈ 2.08 µM) against Streptococcus pneumoniae; more than 2 µg/mL in the data set with Enterococcus faecalis; 1 µg/mL (≈ 2.08 µM) against Staphylococcus aureus [3].
The Tmax is the time from dosing to the highest level. The bioavailability is dose-corrected exposure relative to a reference, in per cent. A lower bioavailability goes with little systemic uptake. What is called ED50 is the dose at which the effect has come halfway, by size or by number of responders. In general, clearance refers to a measure of how efficiently the substance is removed, as volume per time. Lower therefore signals a low capacity for elimination. The term CL/F denotes clearance divided by bioavailability, as obtained after extravascular dosing. In general, AUC(0-inf) refers to total exposure, with the tail of the curve extrapolated. In general, Cmax refers to the highest concentration seen after dosing. For `O=C1O[C@@H](Cn2ccnn2)CN1c1ccc(N2CCN(Cc3ccoc3)CC2)c(F)c1`, the half-life in [4] is 2.76 h; in data set [7], 2.95 h; in data set [8], 8.6 h. Moreover, the MIC turned out to be 0.008 µg/mL (≈ 0.0188 µM) against Staphylococcus aureus [1]; 0.008 µg/mL (≈ 0.0188 µM) against Staphylococcus aureus [2]; 0.03 µg/mL (≈ 0.0703 µM) in the data set with Streptococcus pneumoniae; 0.5 µg/mL (≈ 1.17 µM) in the data set with Enterococcus faecalis; 0.03 µg/mL (≈ 0.0703 µM) with Staphylococcus aureus [3]. The Tmax in data set [5] is 0.88 h; in data set [14], 1.9 h. Moreover, the bioavailability in [6] came to 62.7%. For the same compound, the ED50 in the data set on Staphylococcus aureus [9] amounted to 6.99 mg/kg; in the data set with Staphylococcus aureus [15] it was 7.47 mg/kg. The clearance in data set [10] stood at 6.98 mL/min/kg. The CL/F stood at 8.86 mL/min/kg in data set [11] and 10.5 mL/min/kg in [19]. The AUC(0-inf) is 26200 ng·h/mL in [12], 85800 ng·h/mL in [13] and 16400 ng·h/mL in data set [16]. Moreover, the Cmax in data set [17] turned out to be 10700 ng/mL; in [18] it was 3040 ng/mL.
Turning to `O=C1O[C@@H](Cn2ccnn2)CN1c1ccc(N2CCN(Cc3ccco3)CC2)c(F)c1`, the MIC against Staphylococcus aureus [1] worked out at 0.06 µg/mL (≈ 0.141 µM); against Staphylococcus aureus [2], 0.06 µg/mL (≈ 0.141 µM); with Streptococcus pneumoniae, 0.5 µg/mL (≈ 1.17 µM); in the data set with Enterococcus faecalis, 0.5 µg/mL (≈ 1.17 µM); in the data set on Staphylococcus aureus [3] it was 0.5 µg/mL (≈ 1.17 µM). For the same compound, the ED50 was found to be 12 mg/kg in the data set with Staphylococcus aureus [9] and 12.3 mg/kg in the data set on Staphylococcus aureus [15].
For the compound `Cc1ccc(CN2CCN(c3ccc(N4C[C@H](Cn5ccnn5)OC4=O)cc3F)CC2)s1`, the MIC in the data set with Staphylococcus aureus [1] came out at 0.125 µg/mL (≈ 0.274 µM); against Staphylococcus aureus [2], 0.06 µg/mL (≈ 0.131 µM); against Streptococcus pneumoniae it was 2 µg/mL (≈ 4.38 µM); against Enterococcus faecalis, 4 µg/mL (≈ 8.76 µM); in the data set on Staphylococcus aureus [3], 4 µg/mL (≈ 8.76 µM).
Turning to `CC(=O)NC[C@H]1CN(c2ccc(N3CCOCC3)c(F)c2)C(=O)O1` [LINEZOLID], the MIC in the data set on Staphylococcus aureus [1] came out at 0.5 µg/mL (≈ 1.48 µM); in the data set on Staphylococcus aureus [2] it was 0.5 µg/mL (≈ 1.48 µM); in the data set with Staphylococcus aureus [3] it was 1 µg/mL (≈ 2.96 µM). For the same compound, the ED50 in the data set on Staphylococcus aureus [9] and in the data set with Staphylococcus aureus [15] was 8.45 mg/kg in each case.
Regarding `O=Cc1cccc(CN2CCN(c3ccc(N4C[C@H](Cn5ccnn5)OC4=O)cc3F)CC2)c1`, the MIC against Staphylococcus aureus [1] turned out to be 0.25 µg/mL (≈ 0.538 µM); in the data set with Staphylococcus aureus [2] it was 0.5 µg/mL (≈ 1.08 µM); with Streptococcus pneumoniae it was 1 µg/mL (≈ 2.15 µM); in the data set on Enterococcus faecalis it was 1 µg/mL (≈ 2.15 µM); with Staphylococcus aureus [3], 0.125 µg/mL (≈ 0.269 µM).
